Test results from ChEMBL document CHEMBL1147363, “Inhibitory effect of carnosic acid on HIV-1 protease in cell-free assays [corrected]” (J Nat Prod, 1993).
Values after ≈ are worked out from the molar mass of the structure shown. Active and inactive are the calls of the source. The rule behind the calls is not given here.

Key:
[1] = target: Protease (Human immunodeficiency virus 1) (UniProt Q9YQ12); assay: Inhibition of HIV1 recombinant protease expressed in Escherichia coli BL21 (DE3) cells by SDS-PAGE
Protease (Human immunodeficiency virus 1), sequence (Q9YQ12 as listed by the source): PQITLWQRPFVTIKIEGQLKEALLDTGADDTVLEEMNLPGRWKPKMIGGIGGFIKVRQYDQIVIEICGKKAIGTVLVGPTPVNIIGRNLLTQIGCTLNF

[2] = target: T1, Cathepsin D (Bos taurus) (UniProt P80209); assay: Inhibition of bovine spleen cathepsin D up to 10 ug/ml
T1 sequence (whole entry): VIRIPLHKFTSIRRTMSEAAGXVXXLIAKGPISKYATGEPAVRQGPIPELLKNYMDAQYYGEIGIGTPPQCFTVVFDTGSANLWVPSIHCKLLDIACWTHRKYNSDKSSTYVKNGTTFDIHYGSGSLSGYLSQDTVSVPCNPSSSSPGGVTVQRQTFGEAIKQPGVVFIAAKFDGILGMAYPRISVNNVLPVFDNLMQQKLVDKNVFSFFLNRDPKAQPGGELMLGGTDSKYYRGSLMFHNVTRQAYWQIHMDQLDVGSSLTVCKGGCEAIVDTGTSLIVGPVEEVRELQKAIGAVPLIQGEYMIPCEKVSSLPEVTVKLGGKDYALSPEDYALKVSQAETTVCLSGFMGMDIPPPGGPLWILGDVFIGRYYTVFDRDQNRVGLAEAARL
Outline: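 Cathepsin D purified from bovine spleen, 40 nM final. Compound (DMSO stock diluted in 0.1 M Na acetate pH 3.5) preincubated with enzyme 10 min. 2% hemoglobin substrate added, 10 min at 37°. Stopped with 0.33 M trichloroacetic acid. Soluble products treated with NaOH and Folin-Ciocalteu reagent; absorbance read at 750 nm. Tested up to 10 μg/ml.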

[3] = organism: Sus scrofa; assay: Inhibition of pig pepsin up to 10 ug/ml
Outline: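 Porcine pepsin, 40 nM final. Compound stock diluted in 0.01 M HCl and preincubated with enzyme 10 min at room temperature. 2% hemoglobin substrate (pH 1.8) added, 10 min at 37°. Stopped with 0.33 M TCA; activity by modified Anson hemoglobin method. Tested up to 10 μg/ml.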

[4] = system: Human immunodeficiency virus 1; assay: Antiviral activity against HIV1 replication infected in human MT2 cells assessed as reduction in plaque formation after 3 days by MTT assay; assay type: functional; details: Human immunodeficiency virus 1, MT2, 72 h
Outline: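 MT-2 cells pretreated 30 min at room temperature with compound (DMSO stock diluted in RPMI), infected with HIV-1 (3b or rf) 1 h at 36°, washed, then grown 3 days in compound-containing RPMI. Progeny titre measured by plaque assay on poly-L-lysine-coated MT-2 monolayers under agarose overlays, stained with MTT. Activity expressed as percent reduction in titre versus untreated virus; IC90 reported.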

[5] = system: H9; assay: Cytotoxicity against human H9 cells after 3 or 5 days by XTT assay; assay type: cell-based; details: h9, 120 h
Outline: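 Cells seeded at 1×10^5 per well with graded compound concentrations and grown at 36° for 3 or 5 days depending on cell type. XTT (1 mg/ml, with 0.025 mM phenazine methosulfate) added, 1 h at 36°, OD450 read. TC90 is the concentration giving 90% reduction in viable cells.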

SMILES	IC90 [1] [µg/mL]	Activity [2]	Activity [3]	IC90 [4] [µg/mL]	TC90 [5] [µg/mL]
CO[C@H]1c2cc(C(C)C)c(O)c(O)c2[C@@]23CCCC(C)(C)[C@@H]2[C@@H]1OC3=O	1.5	inactive	inactive		
CCO[C@H]1c2cc(C(C)C)c(O)c(O)c2[C@@]23CCCC(C)(C)[C@@H]2[C@@H]1OC3=O	1.7	inactive	inactive		
COc1c(C(C)C)cc2c(c1OC)[C@@]13CCCC(C)(C)[C@@H]1C[C@@H]2OC3=O	> 10	inactive	inactive		
CC(C)c1cc2c(c(O)c1O)[C@@]13CCCC(C)(C)[C@@H]1[C@H](OC3=O)[C@H]2O	0.6	inactive	inactive		
CC(C)c1cc2c(c(O)c1O)[C@@]13CCCC(C)(C)[C@@H]1C[C@@H]2OC3=O	> 10	inactive	inactive		
CC(C)c1cc2c(c(O)c1O)[C@@]1(C(=O)O)CCCC(C)(C)[C@@H]1CC2 [CARNOSIC ACID]	0.08	inactive	inactive	0.32 (≈ 0.963 µM)	0.36 (≈ 1.08 µM)
